{"source": "ChEMBL document CHEMBL1932933", "about": "“A small chemical library of 2-aminoimidazole derivatives as BACE-1 inhibitors: Structure-based design, synthesis, and biological evaluation” (Eur J Med Chem, 2012)", "key": {"[1]": {"target": "T1, Beta-secretase 1 (Homo sapiens, UniProt P56817)", "T1 sequence (P56817 whole entry)": "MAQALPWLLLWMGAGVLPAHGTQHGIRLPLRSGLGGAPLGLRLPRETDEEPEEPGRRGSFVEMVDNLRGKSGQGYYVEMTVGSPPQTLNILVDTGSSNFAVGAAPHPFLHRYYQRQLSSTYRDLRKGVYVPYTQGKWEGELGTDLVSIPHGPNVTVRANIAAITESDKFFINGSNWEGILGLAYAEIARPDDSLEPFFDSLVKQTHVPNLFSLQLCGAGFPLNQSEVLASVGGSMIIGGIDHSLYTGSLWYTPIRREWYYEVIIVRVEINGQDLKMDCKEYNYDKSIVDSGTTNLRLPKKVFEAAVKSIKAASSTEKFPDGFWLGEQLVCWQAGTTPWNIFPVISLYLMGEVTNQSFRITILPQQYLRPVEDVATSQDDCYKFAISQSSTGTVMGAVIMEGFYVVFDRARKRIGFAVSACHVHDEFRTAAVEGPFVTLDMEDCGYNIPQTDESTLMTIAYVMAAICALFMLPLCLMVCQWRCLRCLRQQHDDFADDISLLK", "assay": "Inhibition of BACE1 using methoxycoumarin-Ser-Glu-Val-Asn-Leu-Asp-Ala-Glu-Phe-Lys-dinitrophenyl as substrate preincubated 1 hr before substrate addition measured after 15 mins by FRET assay"}, "[2]": {"assay": "Inhibition of BACE1 in chicken primary telencephalon neurons assessed as reduction of amyloid beta38 secretion after 24 hrs by ELISA", "design": "species or system Gallus gallus", "details": "for pIC50: Gallus gallus, 24 h, read-out: IC50; call rule not given here", "summary_of_the_method": "(§1)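 Aβ secretion from neurons after 24 h of inhibitor treatment. Data were corrected for mean neuron viability from an MTT reduction assay run after 24 h of treatment. Values are the mean of three independent experiments.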"}, "[3]": {"assay": "Inhibition of BACE1 in chicken primary telencephalon neurons assessed as reduction of amyloid beta40 secretion after 24 hrs by ELISA", "design": "species or system Gallus gallus", "details": "for pIC50: Gallus gallus, 24 h, read-out: IC50", "summary_of_the_method": "as §1"}, "[4]": {"assay": "Inhibition of BACE1 in chicken primary telencephalon neurons assessed as reduction of amyloid beta42 secretion after 24 hrs by ELISA", "design": "species or system Gallus gallus", "details": "for pIC50: Gallus gallus, 24 h, read-out: IC50", "summary_of_the_method": "as §1"}, "[5]": {"assay": "Permeability of the compound by PAMPA", "format": "ADME", "details": "read-out: permeability"}, "[6]": {"assay": "Cytotoxicity against chicken primary telencephalon neurons at 25 uM after 24 hrs by MTT assay", "design": "species or system Gallus gallus"}, "[7]": {"target": "T1, Beta-secretase 1", "assay": "Inhibition of BACE1 using methoxycoumarin-Ser-Glu-Val-Asn-Leu-Asp-Ala-Glu-Phe-Lys-dinitrophenyl as substrate at 100 uM preincubated 1 hr before substrate addition measured after 15 mins by FRET assay"}, "[8]": {"assay": "Cytotoxicity against chicken primary telencephalon neurons at 50 uM after 24 hrs by MTT assay", "design": "species or system Gallus gallus"}, "[9]": {"assay": "Solubility of the compound", "format": "physicochemical"}}, "note": "pIC50: −log10 of the molar value.", "data": [{"smiles": "Nc1nc(Cc2ccc(-c3cccc4oc5ccccc5c34)cc2)cn1Cc1ccccc1Cl", "values": [{"measurement": "pIC50", "setting": "[1]", "result": 5.23}, {"measurement": "IC50", "setting": "[2]", "result": "Not Active"}, {"measurement": "IC50", "setting": "[3]", "result": "Not Active"}, {"measurement": "IC50", "setting": "[4]", "result": "Not Active"}, {"measurement": "Papp", "setting": "[5]", "result": 4, "unit": "×10⁻⁶ cm/s"}]}, {"smiles": "Cn1c(=O)c2c(ncn2C)n(C)c1=O", "note": "[CAFFEINE]", "values": [{"measurement": "Papp", "setting": "[5]", "result": 0.9, "unit": "×10⁻⁶ cm/s"}]}, {"smiles": "COc1cc(OC)cc(-c2ccc(Cc3cn(Cc4ccc(F)cc4)c(N)n3)cc2)c1", "values": [{"measurement": "pIC50", "setting": "[1]", "result": 5.13}, {"measurement": "pIC50", "setting": "[2]", "result": 4.82}, {"measurement": "pIC50", "setting": "[3]", "result": 4.64}, {"measurement": "pIC50", "setting": "[4]", "result": 4.72}, {"measurement": "Activity", "setting": "[6]", "result": "Toxic"}, {"measurement": "Papp", "setting": "[5]", "result": 4, "unit": "×10⁻⁶ cm/s"}]}, {"smiles": "CN1C(C(=O)Nc2ccccn2)=C(O)c2ccccc2S1(=O)=O", "note": "[PIROXICAM]", "values": [{"measurement": "Papp", "setting": "[5]", "result": 0.4, "unit": "×10⁻⁶ cm/s"}]}, {"smiles": "CN(C)CCCN1c2ccccc2Sc2ccccc21", "note": "[PROMAZINE]", "values": [{"measurement": "Papp", "setting": "[5]", "result": 11.5, "unit": "×10⁻⁶ cm/s"}]}, {"smiles": "Nc1nc(Cc2ccccc2)cn1Cc1ccccc1", "values": [{"measurement": "inhibition", "setting": "[7]", "result": 19.6, "unit": "%"}]}, {"smiles": "CCn1cc(C(=O)O)c(=O)c2cc(F)c(N3CCNCC3)nc21", "note": "[ENOXACIN]", "values": [{"measurement": "Papp", "setting": "[5]", "result": 0.3, "unit": "×10⁻⁶ cm/s"}]}, {"smiles": "COc1cc(OC)cc(-c2ccc(Cc3cn(Cc4cc(F)cc(F)c4)c(N)n3)cc2)c1", "values": [{"measurement": "pIC50", "setting": "[1]", "result": 5.14}, {"measurement": "pIC50", "setting": "[2]", "result": 4.48}, {"measurement": "pIC50", "setting": "[3]", "result": 4.46}, {"measurement": "pIC50", "setting": "[4]", "result": 4.57}, {"measurement": "Papp", "setting": "[5]", "result": 3.2, "unit": "×10⁻⁶ cm/s"}, {"measurement": "Activity", "setting": "[8]", "result": "Toxic"}]}, {"smiles": "Nc1nc(Cc2ccc(-c3ccc(C(F)(F)F)cc3)cc2)cn1Cc1cc(F)cc(F)c1", "values": [{"measurement": "pIC50", "setting": "[1]", "result": 5.25}, {"measurement": "IC50", "setting": "[2]", "result": "Not Active"}, {"measurement": "IC50", "setting": "[3]", "result": "Not Active"}, {"measurement": "IC50", "setting": "[4]", "result": "Not Active"}, {"measurement": "solubility", "setting": "[9]", "result": "Insoluble"}]}]}
